Laboratory results taken from ChEMBL document CHEMBL1125626, “Synthesis and structure-activity relationship of new cephalosporins with amino heterocycles at C-7. Dependence of the antibacterial spectrum and beta-lactamase stability on the pKa of the C-7 heterocycle” (1991).
Values after ≈ are worked out from the molar mass of the structure shown.

How the values were obtained:
Klebsiella pneumoniae = test: Minimum inhibitory concentration against Klebsiella pneumoniae A24 (inoculum, 10e5 cfu per spot); assay type: functional
How it was run: (§1)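 MIC in µg/mL, determined in Jewell and Permain growth medium with spot inoculation at 10^5 cfu per spot.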

Proteus mirabilis = test: Minimum inhibitory concentration against Proteus mirabilis A18 (inoculum, 10e5 cfu per spot); assay type: functional; how it was run: as §1
Escherichia coli [1] = test: Minimum inhibitory concentration against Escherichia coli A8 (inoculum, 10e5 cfu per spot); assay type: functional; how it was run: as §1
Streptococcus pyogenes = test: Minimum inhibitory concentration against Streptococcus pyogenes (inoculum, 10e5 cfu per spot) A1; assay type: functional; how it was run: as §1
Staphylococcus aureus [2] = test: Minimum inhibitory concentration against Staphylococcus aureus A4 (inoculum, 10e5 cfu per spot); assay type: functional; how it was run: as §1
Enterobacter cloacae [3] = test: Minimum inhibitory concentration against Enterobacter cloacae P99 (inoculum, 10e4 cfu per spot); assay type: functional
How it was run: (§2)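 MIC in µg/mL, determined in Jewell and Permain growth medium with spot inoculation at 10^4 cfu per spot. P99 is described as a constitutive type I lactamase producer.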

Proteus vulgaris = test: Minimum inhibitory concentration against Proteus vulgaris Pv9 (inoculum, 10e5 cfu per spot)
Klebsiella aerogenes [4] = test: Minimum inhibitory concentration against Klebsiella aerogenes X5L (inoculum, 10e4 cfu per spot); assay type: functional; how it was run: as §2
Enterobacter cloacae [5] = test: Minimum inhibitory concentration against Enterobacter cloacae P99 (inoculum, 10e4 cfu per spot)(type I lactamase producer); assay type: functional; how it was run: as §2
Serratia marcescens = test: Minimum inhibitory concentration against Serratia marcescens A16 (inoculum, 10e5 cfu per spot); assay type: functional; how it was run: as §1
Escherichia coli [6] = test: Minimum inhibitory concentration against Escherichia coli TEM X3 (inoculum, 10e4 cfu per spot)(TEM I type lactamase producer)
Enterobacter cloacae [7] = test: Minimum inhibitory concentration against Enterobacter cloacae A13 (inoculum, 10e5 cfu per spot); assay type: functional; how it was run: as §1
Escherichia coli [8] = test: Minimum inhibitory concentration against Escherichia coli DCO (inoculum, 10e4 cfu per spot); assay type: functional; how it was run: as §2
Staphylococcus aureus [9] = test: Minimum inhibitory concentration against Staphylococcus aureus A6 (inoculum, 10e5 cfu per spot); assay type: functional; how it was run: as §1
Escherichia coli [10] = test: Minimum inhibitory concentration against Escherichia coli DC2 (inoculum, 10e4 cfu per spot); assay type: functional; how it was run: as §2
Escherichia coli [11] = test: Minimum inhibitory concentration against Escherichia coli X4 (inoculum, 10e4 cfu per spot)
Klebsiella aerogenes [12] = test: Minimum inhibitory concentration against Klebsiella aerogenes X6 (inoculum, 10e4 cfu per spot); assay type: functional; how it was run: as §2
Pseudomonas aeruginosa = test: Minimum inhibitory concentration against Pseudomonas aeruginosa A21 (inoculum, 10e5 cfu per spot); assay type: functional; how it was run: as §1

SMILES | MIC (Klebsiella pneumoniae) [µg/mL] | MIC (Proteus mirabilis) [µg/mL] | MIC (Escherichia coli [1]) [µg/mL] | MIC (Streptococcus pyogenes) [µg/mL] | MIC (Staphylococcus aureus [2]) [µg/mL] | MIC (Enterobacter cloacae [3]) [µg/mL] | MIC (Proteus vulgaris) [µg/mL] | MIC (Klebsiella aerogenes [4]) [µg/mL] | MIC (Enterobacter cloacae [5]) [µg/mL] | MIC (Serratia marcescens) [µg/mL] | MIC (Escherichia coli [6]) [µg/mL] | MIC (Enterobacter cloacae [7]) [µg/mL] | MIC (Escherichia coli [8]) [µg/mL] | MIC (Staphylococcus aureus [9]) [µg/mL] | MIC (Escherichia coli [10]) [µg/mL] | MIC (Escherichia coli [11]) [µg/mL] | MIC (Klebsiella aerogenes [12]) [µg/mL] | MIC (Pseudomonas aeruginosa) [µg/mL]
CC(=O)OCC1=C(C(=O)OC(c2ccccc2)c2ccccc2)N2C(=O)[C@@H](Nc3nc4cc(F)ccc4[nH]3)C2SC1 (some centres not stated) | 64 (≈ 112 µM) | 16 (≈ 27.9 µM) | 4 (≈ 6.99 µM) | 2 (≈ 3.49 µM) | 16 (≈ 27.9 µM) | 4 (≈ 6.99 µM) | > 256 | 256 (≈ 447 µM) | 256 (≈ 447 µM) | 256 (≈ 447 µM) | 4 (≈ 6.99 µM) | > 256 | 1 (≈ 1.75 µM) | 2 (≈ 3.49 µM) | 0.12 (≈ 0.21 µM) | 1 (≈ 1.75 µM) | 4 (≈ 6.99 µM) | > 256
CC(=O)OCC1=C(C(=O)OC(c2ccccc2)c2ccccc2)N2C(=O)[C@@H](Nc3nc4c(O)cccc4[nH]3)C2SC1 (some centres not stated) | 8 (≈ 14 µM) | 16 (≈ 28 µM) | 1 (≈ 1.75 µM) | 2 (≈ 3.5 µM) | 32 (≈ 56.1 µM) | 1 (≈ 1.75 µM) | 128 (≈ 224 µM) | 256 (≈ 449 µM) | > 256 | 256 (≈ 449 µM) | 32 (≈ 56.1 µM) | > 256 | 0.5 (≈ 0.876 µM) | 2 (≈ 3.5 µM) | 0.12 (≈ 0.21 µM) | 0.5 (≈ 0.876 µM) | 1 (≈ 1.75 µM) | > 256
CO/N=C(\C(=O)N[C@@H]1C(=O)N2C(C(=O)O)=C(COC(C)=O)CS[C@H]12)c1csc(N)n1 [CEFOTAXIME] | 0.06 (≈ 0.132 µM) | 0.06 (≈ 0.132 µM) | 0.25 (≈ 0.549 µM) | 0.03 (≈ 0.0659 µM) | 32 (≈ 70.3 µM) | 0.03 (≈ 0.0659 µM) | 0.5 (≈ 1.1 µM) | 4 (≈ 8.78 µM) | 32 (≈ 70.3 µM) | 0.25 (≈ 0.549 µM) | 0.06 (≈ 0.132 µM) | 256 (≈ 562 µM) | 0.03 (≈ 0.0659 µM) | 4 (≈ 8.78 µM) | 0.002 (≈ 0.00439 µM) | 0.06 (≈ 0.132 µM) | 0.06 (≈ 0.132 µM) | 128 (≈ 281 µM)
CC1=C(C(=O)OC(c2ccccc2)c2ccccc2)N2C(=O)[C@@H](NC3=NC(C)C(C)N3)C2SC1 (some centres not stated) | 16 (≈ 33.6 µM) | > 256 | 32 (≈ 67.1 µM) | > 256 | > 256 | 4 (≈ 8.39 µM) | > 256 | 32 (≈ 67.1 µM) | 4 (≈ 8.39 µM) | > 256 | 4 (≈ 8.39 µM) | 32 (≈ 67.1 µM) | 4 (≈ 8.39 µM) | > 256 | 4 (≈ 8.39 µM) | 4 (≈ 8.39 µM) | 16 (≈ 33.6 µM) | > 256
CC(=O)OCC1=C(C(=O)OC(c2ccccc2)c2ccccc2)N2C(=O)[C@@H](NC3=NCCN3)C2SC1 (some centres not stated) | 64 (≈ 126 µM) | 256 (≈ 505 µM) | 32 (≈ 63.2 µM) | 32 (≈ 63.2 µM) | > 256 | 32 (≈ 63.2 µM) | > 256 | 64 (≈ 126 µM) | 64 (≈ 126 µM) | 256 (≈ 505 µM) | 32 (≈ 63.2 µM) | 64 (≈ 126 µM) | 32 (≈ 63.2 µM) | > 256 | 2 (≈ 3.95 µM) | 32 (≈ 63.2 µM) | 64 (≈ 126 µM) | > 256

Results, then the compound that gave them:

MIC (Klebsiella pneumoniae) [µg/mL] | MIC (Proteus mirabilis) [µg/mL] | MIC (Escherichia coli [1]) [µg/mL] | MIC (Streptococcus pyogenes) [µg/mL] | MIC (Staphylococcus aureus [2]) [µg/mL] | MIC (Enterobacter cloacae [3]) [µg/mL] | MIC (Proteus vulgaris) [µg/mL] | MIC (Klebsiella aerogenes [4]) [µg/mL] | MIC (Enterobacter cloacae [5]) [µg/mL] | MIC (Serratia marcescens) [µg/mL] | MIC (Escherichia coli [6]) [µg/mL] | MIC (Enterobacter cloacae [7]) [µg/mL] | MIC (Escherichia coli [8]) [µg/mL] | MIC (Staphylococcus aureus [9]) [µg/mL] | MIC (Escherichia coli [10]) [µg/mL] | MIC (Escherichia coli [11]) [µg/mL] | MIC (Klebsiella aerogenes [12]) [µg/mL] | MIC (Pseudomonas aeruginosa) [µg/mL] | SMILES
4 (≈ 8.92 µM) | 256 (≈ 571 µM) | 2 (≈ 4.46 µM) | 128 (≈ 285 µM) | > 256 | 2 (≈ 4.46 µM) | > 256 | 4 (≈ 8.92 µM) | 4 (≈ 8.92 µM) | > 256 | 2 (≈ 4.46 µM) | 4 (≈ 8.92 µM) | 4 (≈ 8.92 µM) | > 256 | 2 (≈ 4.46 µM) | 2 (≈ 4.46 µM) | 4 (≈ 8.92 µM) | > 256 | CC1=C(C(=O)OC(c2ccccc2)c2ccccc2)N2C(=O)[C@@H](NC3=NCCN3)C2SC1 (some centres not stated)
1 (≈ 1.6 µM) | 4 (≈ 6.38 µM) | 1 (≈ 1.6 µM) | 0.5 (≈ 0.798 µM) | 8 (≈ 12.8 µM) | 1 (≈ 1.6 µM) | ≥ 128 | ≥ 128 | ≥ 128 | ≥ 128 | 4 (≈ 6.38 µM) | ≥ 128 | 0.5 (≈ 0.798 µM) | 1 (≈ 1.6 µM) | < 0.03 | 0.5 (≈ 0.798 µM) | 2 (≈ 3.19 µM) | ≥ 128 | Cc1nnc(SCC2=C(C(=O)OC(c3ccccc3)c3ccccc3)N3C(=O)[C@@H](Nc4nc5ccccc5[nH]4)C3SC2)s1 (some centres not stated)
2 (≈ 4.49 µM) | 32 (≈ 71.8 µM) | 2 (≈ 4.49 µM) | 4 (≈ 8.98 µM) | 64 (≈ 144 µM) | 1 (≈ 2.24 µM) | > 256 | 256 (≈ 575 µM) | > 256 | > 256 | 4 (≈ 8.98 µM) | 256 (≈ 575 µM) | 0.5 (≈ 1.12 µM) | 2 (≈ 4.49 µM) | 0.5 (≈ 1.12 µM) | 0.5 (≈ 1.12 µM) | 1 (≈ 2.24 µM) | > 256 | CC(=O)OCC1=C(C(=O)OC(C)(C)C)N2C(=O)[C@@H](Nc3nc4ccc[nH]c-4n3)C2SC1 (some centres not stated)
1 (≈ 1.71 µM) | 8 (≈ 13.7 µM) | 0.5 (≈ 0.855 µM) | 1 (≈ 1.71 µM) | 64 (≈ 109 µM) | 0.5 (≈ 0.855 µM) | 128 (≈ 219 µM) | 128 (≈ 219 µM) | > 256 | > 256 | 4 (≈ 6.84 µM) | > 256 | 0.5 (≈ 0.855 µM) | 8 (≈ 13.7 µM) | 0.06 (≈ 0.103 µM) | 0.5 (≈ 0.855 µM) | 1 (≈ 1.71 µM) | > 256 | CC(=O)OCC1=C(C(=O)OC(c2ccccc2)c2ccccc2)N2C(=O)[C@@H](Nc3nc4cc(CO)ccc4[nH]3)C2SC1 (some centres not stated)
